{"source": "ChEMBL document CHEMBL4387709", "about": "“Discovery of Quinoline Analogues as Potent Antivirals against Enterovirus D68 (EV-D68)” (J Med Chem, 2019)", "key": {"enterovirus D68 [1]": {"tested_on": "enterovirus D68", "test": "Antiviral activity against Enterovirus D68 US/MO/14-18947 infected in human A172 cells assessed as inhibition of virus-induced cytopathic effect incubated for 5 mins under shaking condition and measured after 3 days by neutral red dye-based photometric method", "type": "functional, organism-based", "conditions": "Enterovirus D, US/MO/14-18947, A 172", "in_short": "(§1)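 A172 cells (DMEM, 10% FBS) grown ~90% confluent, infected with EV-D68 at ~MOI 0.3 in DMEM/2% FBS/30 mM MgCl2 and kept at 33 °C. P/S and compounds added 1 h later. Brief orbital shaking, then 3-day incubation. Neutral red staining with 540 nm absorbance. EC50 from best-fit dose-response curves in triplicate.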"}, "RD [2]": {"tested_on": "RD", "test": "Inhibition of 2C protein in Enterovirus D68 US/KY/14-18953 infected in human RD cells assessed as reduction of VP1 expression at 1 uM measured at 9 hrs post infection by Western blot analysis", "type": "cell-based", "in_short": "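Equal protein separated and blotted to PVDF. Probed with rabbit anti-VP1 and mouse anti-GAPDH (1:3,000), HRP secondary, chemiluminescent detection. Mean of two independent experiments ± SD.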"}, "[3]": {"test": "Selectivity index, ratio of CC50 for human RD cells to EC50 for Enterovirus D68 US/MO/14-18947 infected in human RD cells", "type": "toxicity, cell-based", "conditions": "read-out: Ratio CC50/EC50"}, "[4]": {"test": "Selectivity index, ratio of CC50 for human A172 cells to EC50 for Enterovirus D68 US/MO/14-18947 infected in human A172 cells", "type": "toxicity, cell-based", "conditions": "read-out: Ratio CC50/EC50", "in_short": "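A172 cells kept in DMEM with 10% FBS and 1% P/S, grown to about 90% confluency, then infected at MOI about 0.3 in DMEM with 2% FBS and 30 mM MgCl2 at 33 °C. After 1 h, P/S and compounds were added. Viable cells were stained with neutral red after 3 days (A540). CC50 came from the same assay without virus. EC50 and CC50 were fitted from triplicate dose-response data, and SI = CC50/EC50.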"}, "enterovirus D68 [5]": {"tested_on": "enterovirus D68", "test": "Antiviral activity against Enterovirus D68 US/KY/14-18953 infected in human A172 cells assessed as inhibition of virus-induced cytopathic effect incubated for 5 mins under shaking condition and measured after 3 days by neutral red dye-based photometric method", "type": "functional, organism-based", "conditions": "Enterovirus D, US/KY/14-18953, A 172", "in_short": "as §1"}, "enterovirus D68 [6]": {"tested_on": "enterovirus D68", "test": "Antiviral activity against Enterovirus D68 US/IL/14-18956 infected in human RD cells assessed as inhibition of virus-induced cytopathic effect incubated for 5 mins under shaking condition and measured after 3 days by neutral red dye-based photometric method", "type": "functional, organism-based", "conditions": "Enterovirus D, US/IL/14-18956, RD", "in_short": "(§2)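 RD cells seeded one day ahead to ~90% confluence, PBS (Mg/Ca) wash, infected at ~MOI 0.01 with EV-D68 in DMEM/2% FBS/30 mM MgCl2 at 33 °C, 5% CO2. Compounds and 1% P/S added after 1 h. Plates shaken ~5 min, held 3 days, viable cells stained with neutral red (66 µg/ml), A540 read. EC50 from dose-response fits, triplicates.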"}, "enterovirus D68 [7]": {"tested_on": "enterovirus D68", "test": "Antiviral activity against Enterovirus D68 US/MO/14-18949 infected in human RD cells assessed as inhibition of virus-induced cytopathic effect incubated for 5 mins under shaking condition and measured after 3 days by neutral red dye-based photometric method", "type": "functional, organism-based", "conditions": "Enterovirus D, US/MO/14-18949, RD", "in_short": "as §2"}, "SH-SY5Y": {"tested_on": "SH-SY5Y", "test": "Cytotoxicity against human SH-SY5Y cells after 3 days by neutral red dye-based photometric method", "type": "cell-based", "conditions": "72 h", "in_short": "(§3)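 Uninfected cells run as in the CPE assay (33 °C, 3 days, same media) with compound. Viability by neutral red staining and 540 nm absorbance. CC50 from dose-response curves, triplicate experiments.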"}, "[8]": {"test": "Selectivity index, ratio of CC50 for human RD cells to EC50 for Enterovirus D68 US/MO/14-18949 infected in RD human cells", "type": "toxicity, cell-based", "conditions": "read-out: Ratio CC50/EC50"}, "Influenza A virus": {"tested_on": "Influenza A virus", "test": "Antiviral activity against Influenza A virus (A/California/07/2009(H1N1)) at 10 uM after 2 days by plaque assay", "type": "functional, organism-based"}, "HeLa": {"tested_on": "HeLa", "test": "Cytotoxicity against human HeLa cells after 3 days by neutral red dye-based photometric method", "type": "cell-based", "conditions": "72 h", "in_short": "as §3"}, "[9]": {"test": "Selectivity index, ratio of CC50 for human RD cells to EC50 for Enterovirus D68 US/IL/14-18956 infected in human RD cells", "type": "toxicity, cell-based", "conditions": "read-out: Ratio CC50/EC50", "in_short": "(§4)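 RD cells in DMEM with 10% FBS were infected at about 90% confluency at MOI about 0.01, giving full CPE by 3 days, in DMEM with 2% FBS and 30 mM MgCl2 at 33 °C. Compounds and P/S were added 1 h after infection. Viability was read by neutral red uptake (A540). CC50 came from uninfected cells. Means were from triplicates, and SI = CC50/EC50.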"}, "enterovirus D68 [10]": {"tested_on": "enterovirus D68", "test": "Antiviral activity against Enterovirus D68 US/KY/14-18953 infected in human SH-SY5Y cells assessed as inhibition of virus-induced cytopathic effect incubated for 5 mins under shaking condition and measured after 3 days by neutral red dye-based photometric method", "type": "functional, organism-based", "conditions": "Enterovirus D, US/KY/14-18953, SH-SY5Y", "in_short": "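Virus at ~MOI 1 applied to SH-SY5Y cells (50% DMEM/50% F-12, 10% FBS) at ~90% confluence in DMEM/2% FBS/30 mM MgCl2 at 33 °C. Compounds added after 1 h with 1% P/S, shaken ~5 min, incubated 3 days. Viability read by neutral red uptake (A540). EC50 fitted from dose-response, triplicate.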"}, "A549": {"tested_on": "A549", "test": "Cytotoxicity against human A549 cells after 3 days by neutral red dye-based photometric method", "type": "cell-based", "conditions": "a549, 72 h", "in_short": "as §3"}, "enterovirus D68 [11]": {"tested_on": "enterovirus D68", "test": "Antiviral activity against Enterovirus D68 US/MO/14-18947 infected in human RD cells assessed as inhibition of virus-induced cytopathic effect incubated for 5 mins under shaking condition and measured after 3 days by neutral red dye-based photometric method", "type": "functional, organism-based", "conditions": "Enterovirus D, US/MO/14-18947, RD", "in_short": "as §2"}, "[12]": {"test": "Selectivity index, ratio of CC50 for human SH-SY5Y cells to EC50 for Enterovirus D68 US/MO/14-18947 infected in human SH-SY5Y cells", "type": "toxicity, cell-based", "conditions": "read-out: Ratio CC50/EC50", "in_short": "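SH-SY5Y cells grown in 50% DMEM/50% F-12 with 10% FBS and 1% P/S to about 90% confluency, then infected at MOI about 1 in DMEM with 2% FBS and 30 mM MgCl2 at 33 °C. Compounds were added after 1 h. Neutral red staining was read at 540 nm after 3 days. CC50 came from uninfected cells under the same conditions. Values were triplicate dose-response fits, and SI = CC50/EC50.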"}, "[13]": {"test": "Selectivity index, ratio of CC50 for human RD cells to EC50 for Enterovirus D68 […] infected in human RD cells", "type": "toxicity, cell-based", "conditions": "read-out: Ratio CC50/EC50", "in_short": "as §4"}, "RD [14]": {"tested_on": "RD", "test": "Inhibition of 2C protein in Enterovirus D68 US/KY/14-18953 infected in human RD cells assessed as reduction of VP1 expression at 1 uM measured at 9 hrs post infection by DAPI-staining based microscopy", "type": "cell-based", "in_short": "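Fixed at 9 hpi (4% formaldehyde), 0.2% Triton X-100 permeabilized, blocked with 10% bovine serum. Stained with rabbit anti-VP1 plus Alexa-488 secondary, nuclei with 300 nM DAPI. Confocal microscopy.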"}, "[15]": {"test": "Selectivity index, ratio of CC50 for human RD cells to EC50 for Enterovirus D68 US/KY/14-18953 infected in human RD cells", "type": "toxicity, cell-based", "conditions": "read-out: Ratio CC50/EC50"}}, "note": "Activity calls are given as the source filed them. The calls are words filed in the database; no cut-off is given here."}
{"smiles": "O=C(NCCN1CCCC1)c1cc(-c2cccs2)nc2ccccc12", "values": [{"measurement": "EC50", "setting": "enterovirus D68 [1]", "result": 200, "unit": "nM"}, {"measurement": "inhibition", "setting": "RD [2]", "result": "Active"}, {"measurement": "selectivity ratio", "setting": "[3]", "result": 667}, {"measurement": "selectivity ratio", "setting": "[4]", "result": 327}, {"measurement": "EC50", "setting": "enterovirus D68 [5]", "result": 50, "unit": "nM"}, {"measurement": "EC50", "setting": "enterovirus D68 [6]", "result": 50, "unit": "nM"}, {"measurement": "EC50", "setting": "enterovirus D68 [7]", "result": 50, "unit": "nM"}, {"measurement": "CC50", "setting": "SH-SY5Y", "result": 93300, "unit": "nM"}, {"measurement": "selectivity ratio", "setting": "[8]", "result": 800}, {"measurement": "Activity", "setting": "Influenza A virus", "result": "inactive"}, {"measurement": "CC50", "setting": "HeLa", "result": 41700, "unit": "nM"}, {"measurement": "selectivity ratio", "setting": "[9]", "result": 800}, {"measurement": "EC50", "setting": "enterovirus D68 [10]", "result": 100, "unit": "nM"}, {"measurement": "CC50", "setting": "A549", "result": 83200, "unit": "nM"}, {"measurement": "EC50", "setting": "enterovirus D68 [11]", "result": 60, "unit": "nM"}, {"measurement": "selectivity ratio", "setting": "[12]", "result": 4660}, {"measurement": "selectivity ratio", "setting": "[13]", "result": 571}, {"measurement": "inhibition", "setting": "RD [14]", "result": "Active"}, {"measurement": "selectivity ratio", "setting": "[15]", "result": 667}]}
